Assay results as given in ChEMBL document CHEMBL4043172, “Constructing novel dihydrofuran and dihydroisoxazole analogues of isocombretastatin-4 as tubulin polymerization inhibitors through [3+2] reactions” (Bioorg Med Chem, 2017).
Active and inactive are the calls of the source. The rule behind the calls is not given here.

Tests used:
HeLa = assay: Cytotoxicity against human HeLa cells assessed as reduction in cell viability incubated for 48 hrs by SRB assay; format: functional, cell-based
How it was run: (§1)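 SRB colorimetric antiproliferative assay. Cells were grown in RPMI-1640 with 10% heat-inactivated FBS and penicillin/streptomycin at 37 °C and 5% CO2, and compound-exposed for 48 h. IC50 is the concentration causing 50% inhibition of cell viability, given as mean ± SD of three determinations.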

PC-3 [1] = assay: Cytotoxicity against human PC3 cells assessed as reduction in cell viability incubated for 48 hrs by SRB assay; format: functional, cell-based; conditions: PC-3, 48 h; how it was run: as §1
PC-3 [2] = assay: Cell cycle arrest in human PC3 cells assessed as accumulation at G0/G1 phase at 0.5 uM incubated for 24 hrs by propidium iodide staining based FACS assay (reference value: 62.5%); format: functional
How it was run: (§2)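 PC-3 cells in RPMI-1640 with 10% FBS at 37 °C and 5% CO2. Cells were plated at 1.0×10^5 cells/mL and pre-incubated 24 h, then treated. They were collected by centrifugation, fixed in 70% ethanol overnight at 4 °C, resuspended in PBS with RNase A and propidium iodide, and analysed by flow cytometry for phase distribution against untreated control.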

[3] = (§3) Inhibition of porcine brain tubulin polymerization incubated for 80 mins by fluorescence based spectrophotometry; design: species or system Sus scrofa
How it was run: (§4)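 Cell-free fluorescence kit assay. Tubulin (10 mg/mL) in buffer 1 with tubulin glycerol buffer and GTP (100 mM stock) was exposed to compound or DMSO for 80 min at 37 °C. Fluorescence (ex 360 nm, em 460 nm) was read each minute. IC50 was derived from five concentrations: 3, 5, 10, 20 and 40 μM.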

Sus scrofa [4] = species: Sus scrofa; assay: as §3; how it was run: as §4
PC-3 [5] = assay: Cell cycle arrest in human PC3 cells assessed as accumulation at G0/G1 phase at 1 uM incubated for 24 hrs by propidium iodide staining based FACS assay (reference value: 62.5%); format: functional; how it was run: as §2
Homo sapiens [6] = species: Homo sapiens; assay: Inhibition of tubulin polymerization in human PC3 cells assessed as disruption of microtubule network at 1 uM incubated for 48 hrs by immunohistochemistry; format: cell-based
How it was run: (§5)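 PC-3 cells were treated for 48 h, then fixed with 4% paraformaldehyde for 30 min and permeabilized with 0.1% Triton X-100 at 4 °C in the dark for 30 min. After blocking in PBS with 5% BSA, cells took anti-α-tubulin (1:500) overnight at 4 °C, then TRITC goat anti-rabbit IgG (1:500) for 1 h at RT. Nuclei were DAPI-stained and imaged by fluorescence microscopy at 20×.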

PC-3 [7] = assay: Cell cycle arrest in human PC3 cells assessed as accumulation at G2/M phase at 0.5 uM incubated for 24 hrs by propidium iodide staining based FACS assay (reference value: 14%); format: functional; how it was run: as §2
PC-3 [8] = assay: Cell cycle arrest in human PC3 cells assessed as accumulation at G2/M phase at 1 uM incubated for 24 hrs by propidium iodide staining based FACS assay (reference value: 14%); format: functional; how it was run: as §2
PC-3 [9] = assay: Cell cycle arrest in human PC3 cells assessed as accumulation at S phase at 1 uM incubated for 24 hrs by propidium iodide staining based FACS assay (reference value: 23.5%); format: functional; how it was run: as §2
Homo sapiens [10] = species: Homo sapiens; assay: Inhibition of tubulin polymerization in human PC3 cells assessed as disruption of microtubule network at 0.02 uM incubated for 48 hrs by immunohistochemistry; format: cell-based; conditions: 1 uM, in the assay text read “at 1 uM” for “at 0.02 uM”; how it was run: as §5
PC-3 [11] = assay: Cell cycle arrest in human PC3 cells assessed as accumulation at S phase at 0.5 uM incubated for 24 hrs by propidium iodide staining based FACS assay (reference value: 23.5%); format: functional; how it was run: as §2
Sus scrofa [12] = species: Sus scrofa; assay: Induction of porcine brain tubulin polymerization at 3 uM incubated for 80 mins by fluorescence based spectrophotometry
How it was run: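 Fluorescence-based cell-free kit assay. Tubulin (10 mg/mL) in buffer 1 with tubulin glycerol buffer and GTP (100 mM stock) was incubated with compound or DMSO vehicle for 80 min at 37 °C. Polymerization was followed as fluorescence increase read every minute at 360 nm excitation and 460 nm emission.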

PC-3 [13] = assay: Cell cycle arrest in human PC3 cells assessed as accumulation at G0/G1 phase at 0.05 uM incubated for 24 hrs by propidium iodide staining based FACS assay (reference value: 62.5%); format: functional; how it was run: as §2
Sus scrofa [14] = species: Sus scrofa; assay: Inhibition of porcine brain tubulin polymerization at 3 uM incubated for 80 mins by fluorescence based spectrophotometry
How it was run: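 Fluorescence-based kit assay. Tubulin (10 mg/mL) in buffer 1 with tubulin glycerol buffer and GTP (100 mM stock) was incubated with compound at 3 µM, with DMSO as vehicle control, at 37 °C for 80 min. Polymerization was followed as the fluorescence increase, read every minute at 360 nm excitation and 460 nm emission.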

PC-3 [15] = assay: Cell cycle arrest in human PC3 cells assessed as accumulation at G2/M phase at 0.05 uM incubated for 24 hrs by propidium iodide staining based FACS assay (reference value: 14%); format: functional; how it was run: as §2
PC-3 [16] = assay: Cell cycle arrest in human PC3 cells assessed as accumulation at S phase at 0.05 uM incubated for 24 hrs by propidium iodide staining based FACS assay (reference value: 23.5%); format: functional; how it was run: as §2

| Compound | IC50 (HeLa) | IC50 (PC-3 [1]) | other results |
| --- | --- | --- | --- |
| COc1ccc(C2(c3cc(OC)c(OC)c(OC)c3)CC(C(C)=O)=C(C)O2)cc1O (stereo unspecified) | > 10 µM | 6.37 µM |  |
| COc1ccc(C2=NOC(c3ccc(OC)c(O)c3)(c3cc(OC)c(OC)c(OC)c3)C2)cc1 (stereo unspecified) | > 10 µM | > 10 µM |  |
| CCCCC1(c2cc(OC)c(OC)c(OC)c2)CC(c2ccc(O)c(OC)c2)=NO1 (stereo unspecified) | > 10 µM | > 10 µM |  |
| COc1ccc(C2=NOC(c3ccc(OC)c(O)c3)(c3cc(OC)c(OC)c(OC)c3)C2)cc1O (stereo unspecified) | > 10 µM | > 10 µM |  |
| CCCCC1(c2cc(OC)c(OC)c(OC)c2)CC(C#N)=C(c2ccc(Cl)cc2)O1 (stereo unspecified) | > 10 µM | > 10 µM |  |
| CCCCC1(c2cc(OC)c(OC)c(OC)c2)CC(C#N)=C(C(C)(C)C)O1 (stereo unspecified) | > 10 µM | > 10 µM |  |
| COc1ccc(C2(c3cc(OC)c(OC)c(OC)c3)CC(C#N)=C(c3ccc(Br)cc3)O2)cc1O (stereo unspecified) | > 10 µM | > 10 µM |  |
| COc1ccc(C2(c3cc(OC)c(OC)c(OC)c3)CC(C(=O)C(F)(F)F)=C(C)O2)cc1O (stereo unspecified) | > 10 µM | 9.45 µM |  |
| COc1ccc(C2=C(C#N)CC(c3ccc(OC)c(O)c3)(c3cc(OC)c(OC)c(OC)c3)O2)cc1 (stereo unspecified) | > 10 µM | > 10 µM |  |
| COc1ccc(C2(c3cc(OC)c(OC)c(OC)c3)CC(c3ccc(Cl)cc3)=NO2)cc1O (stereo unspecified) | 3.29 µM | 0.47 µM | Activity (PC-3 [2]): 23.2%; IC50 [3]: 30.7 µM; inhibition (Sus scrofa [4]): Dose-dependent effect; Activity (PC-3 [5]): 6.7%; inhibition (Homo sapiens [6]): Active; Activity (PC-3 [7]): 63.5%; Activity (PC-3 [8]): 84.5%; Activity (PC-3 [9]): 8.8%; inhibition (Homo sapiens [10]): Active; Activity (PC-3 [11]): 13.3% |
| COc1ccc(C2(c3cc(OC)c(OC)c(OC)c3)CC(c3ccc([N+](=O)[O-])cc3)=NO2)cc1O (stereo unspecified) | > 10 µM | > 10 µM |  |
| COc1ccc(C2(c3cc(OC)c(OC)c(OC)c3)CC(c3ccc(C)cc3)=NO2)cc1O (stereo unspecified) | 4.45 µM | 0.85 µM |  |
| COc1ccc(C2(c3cc(OC)c(OC)c(OC)c3)CC(c3ccc(Cl)cc3OC)=NO2)cc1O (stereo unspecified) | > 10 µM | > 10 µM |  |
| COc1ccc(C2(c3cc(OC)c(OC)c(OC)c3)CC(C#N)=C(c3ccc(Cl)c(Cl)c3)O2)cc1O (stereo unspecified) | > 10 µM | > 10 µM |  |
| CC(=O)O[C@H]1C(=O)[C@@]2(C)[C@H]([C@H](OC(=O)c3ccccc3)[C@]3(O)C[C@H](OC(=O)[C@H](O)[C@@H](NC(=O)c4ccccc4)c4ccccc4)C(C)=C1C3(C)C)[C@]1(OC(C)=O)CO[C@@H]1C[C@@H]2O |  |  | Activity (Sus scrofa [12]): Active |
| COc1ccc(C2(c3cc(OC)c(OC)c(OC)c3)CC(C#N)=C(c3cccs3)O2)cc1O (stereo unspecified) | > 10 µM | 4.8 µM |  |
| COc1ccc(C2(c3cc(OC)c(OC)c(OC)c3)CC(C#N)=C(c3ccc(C)cc3)O2)cc1O (stereo unspecified) | > 10 µM | 6.99 µM |  |
| COc1ccc(C2(c3cc(OC)c(OC)c(OC)c3)CC(c3ccccc3[N+](=O)[O-])=NO2)cc1O (stereo unspecified) | > 10 µM | 8.21 µM |  |
| COc1ccc(/C=C\c2cc(OC)c(OC)c(OC)c2)cc1O [COMBRETASTATIN A4] | 0.53 µM | 0.007 µM | Activity (PC-3 [13]): 6.8%; inhibition (Sus scrofa [14]): Active; Activity (PC-3 [15]): 71.9%; Activity (PC-3 [16]): 21.3% |
| C=C(c1ccc(OC)c(O)c1)c1cc(OC)c(OC)c(OC)c1 | 0.085 µM | 0.001 µM | inhibition (Sus scrofa [14]): Active |
| COc1ccc(C2(c3cc(OC)c(OC)c(OC)c3)CC(C(=O)c3ccccc3)=C(c3ccccc3)O2)cc1O (stereo unspecified) | 2.32 µM | 0.78 µM |  |

| Compound | IC50 (HeLa) | IC50 (PC-3 [1]) | other results |
| --- | --- | --- | --- |
| COc1ccc(C2(c3cc(OC)c(OC)c(OC)c3)CC(C#N)=C(c3ccc(Cl)cc3)O2)cc1O (stereo unspecified) | > 10 µM | 0.86 µM |  |
| COc1ccc(C2(c3cc(OC)c(OC)c(OC)c3)CC(c3ccccc3Cl)=NO2)cc1O (stereo unspecified) | 3.27 µM | 0.81 µM |  |
| CCCCC1(c2cc(OC)c(OC)c(OC)c2)CC(c2ccc(Cl)cc2)=NO1 (stereo unspecified) | > 10 µM | > 10 µM |  |
| COc1ccc([C@@]2(c3cc(OC)c(OC)c(OC)c3)CC(C#N)=C(c3ccccc3)O2)cc1O | > 10 µM | 9.47 µM |  |
| CCCCC1(c2cc(OC)c(OC)c(OC)c2)CC(C(=O)c2ccccc2)=C(c2ccccc2)O1 (stereo unspecified) | > 10 µM | > 10 µM |  |
| COc1ccc([C@]2(c3cc(OC)c(OC)c(OC)c3)CC(C#N)=C(c3ccccc3)O2)cc1O | > 10 µM | 10.2 µM |  |
| COc1ccc(C2(c3cc(OC)c(OC)c(OC)c3)CC(c3ccc(O)c(OC)c3)=NO2)cc1O (stereo unspecified) | > 10 µM | > 10 µM |  |
| COc1ccc(C2(c3cc(OC)c(OC)c(OC)c3)CC(C#N)=C(C(C)(C)C)O2)cc1O (stereo unspecified) | > 10 µM | > 10 µM |  |
| CCCCC1(c2cc(OC)c(OC)c(OC)c2)CC(c2ccc(Cl)cc2OC)=NO1 (stereo unspecified) | > 10 µM | > 10 µM |  |
| COc1ccc(C2(c3cc(OC)c(OC)c(OC)c3)CC(c3ccc(O)cc3)=NO2)cc1O (stereo unspecified) | 7.57 µM | > 10 µM |  |
| COc1ccc(C2(c3cc(OC)c(OC)c(OC)c3)CC(C#N)=C(c3ccc(F)cc3)O2)cc1O (stereo unspecified) | 7.21 µM | 0.81 µM |  |
| COc1ccc(C2(c3cc(OC)c(OC)c(OC)c3)CC(c3ccc(O)c(O)c3)=NO2)cc1O (stereo unspecified) | > 10 µM | 9.56 µM |  |
| COc1ccc(C2(c3cc(OC)c(OC)c(OC)c3)CC(c3ccccc3)=NO2)cc1O (stereo unspecified) | > 10 µM | > 10 µM |  |
| COc1ccc(C2(c3cc(OC)c(OC)c(OC)c3)CC(c3cc(OC)c(OC)c(OC)c3Cl)=NO2)cc1O (stereo unspecified) | > 10 µM | 8.63 µM |  |
| COc1ccc([C@@]2(c3cc(OC)c(OC)c(OC)c3)CC3=C(CCCC3=O)O2)cc1O | > 10 µM | 17 µM |  |
| COc1ccc(C2(c3cc(OC)c(OC)c(OC)c3)CC(C(=O)c3ccccc3)=C(C)O2)cc1O (stereo unspecified) | > 10 µM | > 10 µM |  |
| CCC(=O)C1=C(CC)OC(c2ccc(OC)c(O)c2)(c2cc(OC)c(OC)c(OC)c2)C1 (stereo unspecified) | > 10 µM | 8.47 µM |  |
| COc1ccc(C2(c3cc(OC)c(OC)c(OC)c3)CC(C#N)=C(c3ccccc3Cl)O2)cc1O (stereo unspecified) | > 10 µM | 0.79 µM |  |
| COc1ccc([C@]2(c3cc(OC)c(OC)c(OC)c3)CC3=C(CCCC3=O)O2)cc1O | > 10 µM | 15.1 µM |  |
| COc1ccc(C2(c3cc(OC)c(OC)c(OC)c3)CC(c3ccccn3)=NO2)cc1O (stereo unspecified) | > 10 µM | > 10 µM |  |
